# From ChEMBL document CHEMBL1921740, “Pyrrolamide DNA gyrase inhibitors: optimization of antibacterial activity and efficacy” (Bioorg Med Chem Lett, 2011)
# pIC50: −log10 of the molar value.
# Legend:
# DNA gyrase subunit B = DNA gyrase subunit B (Staphylococcus aureus, UniProt P0A0K8); assay: Inhibition of ATPase activity of recombinant Staphylococcus aureus DNA gyrase B hybrid tetramer enzyme reconstituted from Escherichia coli GyrA by ammonium molybdate/malachite green phosphate assay
# Outline: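 GyrB ATPase activity of a hybrid tetramer reconstituted in vitro from recombinant S. aureus protein. Released phosphate detected with ammonium molybdate/malachite green. Test compound assayed across a range of concentrations.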
# Staphylococcus aureus [1] = assay: Antibacterial activity against methicillin-resistant, quinolone-resistant Staphylococcus aureus ARC517; assay type: functional
# Moraxella catarrhalis = assay: Antibacterial activity against Moraxella catarrhalis ARC445; assay type: functional
# Staphylococcus aureus [2] = assay: Antibacterial activity against Staphylococcus aureus ARC516; assay type: functional
# Enterococcus faecium = assay: Antibacterial activity against Enterococcus faecium ARC073; assay type: functional
# Haemophilus influenzae = assay: Antibacterial activity against Haemophilus influenzae ARC446; assay type: functional
# Escherichia coli [3] = assay: Antibacterial activity against Escherichia coli ARC523; assay type: functional
# Escherichia coli [4] = assay: Antibacterial activity against TolC-deficient Escherichia coli ARC524; assay type: functional
# Streptococcus pneumoniae [5] = assay: Antibacterial activity against Streptococcus pneumoniae ARC548; assay type: functional
# Streptococcus pneumoniae [6] = assay: Antibacterial activity against Streptococcus pneumoniae ARC548 infected in po dosed CD1 mouse lung infection pneumonia model assessed as dose required to maximum effect on reduction of viable bacterial counts administered 18 hrs after post infection measured after 24 hrs; assay type: functional
# Outline: (§1)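 Mice infected in the lung with S. pneumoniae received oral doses of drug or vehicle starting 18 h post-infection, at 40, 60 or 80 mg/kg, with a pre-treatment control group. Lungs were taken 24 h after treatment began, and homogenates were serially diluted and plated for viable counts. Results are reported as group mean log CFU/lung ± standard error.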
# Streptococcus pneumoniae [7] = assay: Antibacterial activity against Streptococcus pneumoniae ARC548 infected in po dosed CD1 mouse lung infection pneumonia model assessed as reduction in viable bacterial counts administered 18 hrs after post infection measured after 24 hrs; assay type: functional; outline: as §1
# [8] = Staphylococcus aureus, ARC517, read-out: MIC
# [9] = Moraxella catarrhalis, ARC445, read-out: MIC
# [10] = Staphylococcus aureus, ARC516, read-out: MIC
# [11] = Enterococcus faecium, ARC073, read-out: MIC
# [12] = Haemophilus influenzae, ARC446, read-out: MIC
# [13] = Escherichia coli, ARC524, read-out: MIC
# [14] = Streptococcus pneumoniae, ARC548, read-out: MIC
# Chain of DNA gyrase subunit B (P0A0K8 whole entry): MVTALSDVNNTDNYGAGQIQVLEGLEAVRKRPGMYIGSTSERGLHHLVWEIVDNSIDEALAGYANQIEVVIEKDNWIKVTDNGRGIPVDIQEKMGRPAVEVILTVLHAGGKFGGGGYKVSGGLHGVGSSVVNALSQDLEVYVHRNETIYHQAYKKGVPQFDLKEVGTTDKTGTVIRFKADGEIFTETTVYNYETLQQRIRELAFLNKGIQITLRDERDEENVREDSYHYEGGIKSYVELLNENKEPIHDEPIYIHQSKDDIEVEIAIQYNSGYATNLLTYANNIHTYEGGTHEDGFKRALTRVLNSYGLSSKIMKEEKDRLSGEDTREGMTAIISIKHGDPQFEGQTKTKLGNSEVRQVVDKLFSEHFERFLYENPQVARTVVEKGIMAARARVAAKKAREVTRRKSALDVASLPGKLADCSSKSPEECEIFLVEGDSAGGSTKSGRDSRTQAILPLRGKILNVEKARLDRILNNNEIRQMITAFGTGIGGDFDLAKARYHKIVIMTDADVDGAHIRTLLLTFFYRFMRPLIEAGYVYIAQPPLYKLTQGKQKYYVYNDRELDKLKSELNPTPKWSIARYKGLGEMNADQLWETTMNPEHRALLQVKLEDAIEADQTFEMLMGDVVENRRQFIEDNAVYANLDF
SMILES,pIC50 (DNA gyrase subunit B),MIC (Staphylococcus aureus [1]; [8]) [µg/mL],MIC (Moraxella catarrhalis; [9]) [µg/mL],MIC (Staphylococcus aureus [2]; [10]) [µg/mL],MIC (Enterococcus faecium; [11]) [µg/mL],MIC (Haemophilus influenzae; [12]) [µg/mL],MIC (Escherichia coli [3]) [µg/mL],MIC (Escherichia coli [4]; [13]) [µg/mL],MIC (Streptococcus pneumoniae [5]; [14]) [µg/mL],MIC (Staphylococcus aureus [1]) [µg/mL],MIC (Moraxella catarrhalis) [µg/mL],MIC (Staphylococcus aureus [2]) [µg/mL],MIC (Enterococcus faecium) [µg/mL],MIC (Haemophilus influenzae) [µg/mL],MIC (Escherichia coli [4]) [µg/mL],MIC (Streptococcus pneumoniae [5]) [µg/mL],Activity (Streptococcus pneumoniae [6]) [mg/kg],Activity (Streptococcus pneumoniae [7]),ED50 (Streptococcus pneumoniae [7]) [mg/kg]
CONC(=O)c1cnc(N2CCC(NC(=O)c3[nH]c(C)c(Cl)c3Cl)CC2)s1,7.30,8,1,8,8,16,> 64,0.25,1,–,–,–,–,–,–,–,–,–,–
Cc1[nH]c(C(=O)N[C@H]2CCN(c3ncc(C(=O)O)s3)C[C@H]2F)c(Cl)c1Cl (racemic),> 8.00,–,–,–,–,–,> 64,–,–,4,<0.06,2,0.5,0.5,0.13,0.13,–,–,–
Cc1[nH]c(C(=O)NC2CCN(c3cc(C(N)=O)cc(Cl)n3)CC2)c(Cl)c1Cl,7.52,4,2,4,4,> 64,> 64,2,1,–,–,–,–,–,–,–,–,–,–
Cc1[nH]c(C(=O)NC2CCN(c3cc(C(N)=O)cc(Cl)n3)CC2)cc1Cl,6.96,32,–,> 32,> 32,> 64,> 64,8,4,–,–,–,–,–,–,–,–,–,–
Cc1[nH]c(C(=O)NC2CCN(C3CN[C@H](C(=O)O)C3)CC2)c(Cl)c1Cl (stereo not given in full),3.89,> 64,> 64,> 64,> 64,> 64,> 64,> 64,> 64,–,–,–,–,–,–,–,–,–,–
Cc1[nH]c(C(=O)NC2CCN(c3nnco3)CC2)c(Cl)c1Cl,6.64,32,4,32,32,64,> 64,4,4,–,–,–,–,–,–,–,–,–,–
Cc1[nH]c(C(=O)NC2CCN(c3cc(C(N)=O)cc(Cl)n3)CC2)cc1C#N,6.82,> 64,–,–,–,> 64,–,–,4,–,–,–,–,–,–,–,–,–,–
Cc1[nH]c(C(=O)N[C@@H]2CCN(c3ncc(C(=O)O)s3)C[C@H]2F)c(Cl)c1Cl (racemic),6.96,> 64,16,> 64,32,64,> 64,4,8,–,–,–,–,–,–,–,–,–,–
Cc1[nH]c(C(=O)NC2CCN(c3ncc(C(=O)O)s3)CC2)c(Cl)c1Cl,7.70,8,0.5,8,2,2,> 64,0.25,0.5,–,–,–,–,–,–,–,–,–,–
Cc1[nH]c(C(=O)NC2CCN(c3cc(C(=O)O)cc(Cl)n3)CC2)c(Cl)c1Cl,8.00,2,0.13,2,1,4,> 64,0.25,0.5,–,–,–,–,–,–,–,–,–,–
Cc1[nH]c(C(=O)NC2CCN(c3nc(C(=O)O)cs3)CC2)c(Cl)c1Cl,7.70,8,0.5,8,4,2,> 64,0.25,0.5,–,–,–,–,–,–,–,–,–,–
Cc1ccc(C(=O)NC2CCN(c3cc(C(N)=O)cc(Cl)n3)CC2)[nH]1,5.16,> 64,> 64,> 64,> 64,> 64,> 64,> 64,> 64,–,–,–,–,–,–,–,–,–,–
Cc1[nH]c(C(=O)N[C@@H]2CCN(c3ncc(C(=O)O)s3)C[C@@H]2F)c(Cl)c1Cl,–,2,0.06,2,0.25,0.25,> 64,0.06,0.06,–,–,–,–,–,–,–,80,Dose-dependent effect,54
Cc1[nH]c(C(=O)N[C@H]2CCN(c3ncc(C(=O)O)s3)C[C@H]2F)c(Cl)c1Cl,7.46,–,–,–,–,–,–,–,–,32,1,16,4,4,0.5,2,–,–,–
Cc1[nH]c(C(=O)NC2CCN(c3cc(C(N)=O)cc(Cl)n3)CC2)cc1Br,7.00,32,8,32,> 64,64,> 64,4,4,–,–,–,–,–,–,–,–,–,–
